Laboratory results from publication PMC8897208 (Acta Pharmaceutica Sinica. B, 2021).

Columns and labels:
[1] = target: T1, SIRT6 (Homo sapiens, UniProt Q8N6T7); experiment: In vitro nucleosome deacetylation assay; format: biochemical; details: 10 mmol/L, H3K9Ac and H3K18Ac, Western blot
Summary of the method: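 Nucleosomes were isolated from HeLa cells and deacetylated in vitro by SIRT6 in the presence of NAD+. H3K9Ac and H3K18Ac were detected by Western blot.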

[2] = target: T1, SIRT6; experiment: Fluor de Lys; format: biochemical
Summary of the method: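 Recombinant SIRT6 was expressed in E. coli BL21 in LB with 100 μg/mL ampicillin at 37 °C. Expression was induced with 0.5 mmol/L IPTG at OD600 0.8, then grown 18 h at 16 °C and purified by an earlier method.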

T1 sequence (Q8N6T7 whole entry): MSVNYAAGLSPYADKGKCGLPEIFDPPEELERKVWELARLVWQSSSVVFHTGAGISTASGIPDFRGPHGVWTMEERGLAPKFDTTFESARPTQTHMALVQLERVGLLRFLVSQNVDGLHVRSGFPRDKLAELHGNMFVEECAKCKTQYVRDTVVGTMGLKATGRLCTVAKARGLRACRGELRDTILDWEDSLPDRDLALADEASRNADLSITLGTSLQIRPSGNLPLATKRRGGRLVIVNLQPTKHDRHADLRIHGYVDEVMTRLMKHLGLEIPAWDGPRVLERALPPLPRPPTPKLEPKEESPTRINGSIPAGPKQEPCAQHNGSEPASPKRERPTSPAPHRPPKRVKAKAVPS

| inhibition of SIRT6 deacetylation on nucleosomes [1] | IC50 [2] [µM] | inhibition ratio at 50 μmol/L ([2]; FDL assay, substrate Ac-RHKK-Ac-AMC, 50 μmol/L compound) [%] | SMILES |
| --- | --- | --- | --- |
| weak inhibition | – | – | NC(=O)c1cccnc1 [nicotinamide, reference compound] |
| – | 26.8 | 64.18 | Nc1nonc1-n1cc(C(=O)N/N=C/c2ccccc2O)nn1 [JYQ-1] |
